Laboratory results taken from ChEMBL document CHEMBL5131497, “Design, Synthesis, and Characterization of TNP-2198, a Dual-Targeted Rifamycin-Nitroimidazole Conjugate with Potent Activity against Microaerophilic and Anaerobic Bacterial Pathogens” (J Med Chem, 2022).
Converted amounts (≈) assume the structure as drawn.

Assays:
[1] = Half life in C57BL/6 mouse at 5 mg/kg, iv; format: ADME, organism-based; settings: in vivo
[2] = Drug distribution in Sprague-Dawley rat large intestine content measured at 0.5 hrs; format: ADME, tissue-based; settings: read-out: Ct
Summary of the method: (§1)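 Sprague–Dawley rats were dosed with TNP-2198. Concentrations were measured in plasma (ng/mL) and in tissues or contents (ng/g) at 0.5, 2, 6, 12 and 24 h after dosing. Values below the limit of quantification are reported as BLOQ.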

Helicobacter pylori [3] = test: Resistance development in Helicobacter pylori MMX 3719 assessed as spontaneous resistance frequency using at 1.90 x 10^8 CFU inoculum at 0.5 ug/ml; format: functional; settings: dose 0.5 µg/ml
Summary of the method: (§2)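 H. pylori MMX 3719 exposed to 0.5, 1, 2 and 4 µg/mL drug with an inoculum of 1.90×10^8 CFU at each level. Two independent tests were run, and resistant colonies were counted and averaged. A spontaneous resistance frequency was reported for each concentration, and the MPC was taken across the concentrations tested.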

Bacteroides ovatus = test: Antibacterial activity against metronidazole-resistant Bacteroides ovatus MMX 3504; format: functional
Phocaeicola vulgatus = test: Antibacterial activity against metronidazole-resistant Bacteroides vulgatus 3490; format: functional
[4] = Tmax in Sprague-Dawley rat at 50 mg/kg, po; format: ADME, organism-based; settings: in vivo
[5] = Clearance in C57BL/6 mouse at 5 mg/kg, iv; format: ADME, organism-based; settings: in vivo
Summary of the method: (§3)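 Plasma PK after single intravenous or oral dosing. Mice C57BL/6 at 5 mg/kg IV or 20 mg/kg PO; Sprague–Dawley rats at 10 mg/kg IV or 50 mg/kg PO; beagle dogs at 5 mg/kg IV or 25 mg/kg PO. AUC reported in ng·h/mL. Clearance from the IV arms in mL/min·kg.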

[6] = Drug distribution in Sprague-Dawley rat stomach content measured at 0.5 hrs; format: ADME, tissue-based; settings: read-out: Ct; summary of the method: as §1
[7] = Drug distribution in Sprague-Dawley rat ascites fluid measured at 12 hrs; format: ADME, tissue-based, Ascitic fluid; settings: read-out: Ct; summary of the method: as §1
[8] = Drug distribution in Sprague-Dawley rat ascites fluid measured at 6 hrs; format: ADME, tissue-based, Ascitic fluid; settings: read-out: Ct; summary of the method: as §1
[9] = Drug distribution in Sprague-Dawley rat stomach tissue measured at 24 hrs; format: ADME, tissue-based; settings: read-out: Ct; summary of the method: as §1
[10] = Drug distribution in Sprague-Dawley rat large intestine tissue measured at 12 hrs; format: ADME, tissue-based; settings: read-out: Ct; summary of the method: as §1
[11] = Drug distribution in Sprague-Dawley rat large intestine content measured at 2 hrs; format: ADME, tissue-based; settings: read-out: Ct; summary of the method: as §1
[12] = Drug distribution in Sprague-Dawley rat plasma measured at 12 hrs; format: ADME, cell-free; summary of the method: as §1
[13] = Drug distribution in Sprague-Dawley rat gums measured at 2 hrs; format: ADME, tissue-based, Gingiva; settings: read-out: Ct; summary of the method: as §1
[14] = Oral bioavailability in Sprague-Dawley rat at 50 mg/kg; format: ADME, organism-based; settings: in vivo
[15] = Drug distribution in Sprague-Dawley rat stomach tissue measured at 0.5 hrs; format: ADME, tissue-based; settings: read-out: Ct; summary of the method: as §1
Helicobacter pylori [16] = test: Resistance development in Helicobacter pylori MMX 3719 assessed as spontaneous resistance frequency using at 1.90 x 10^8 CFU inoculum at 4 ug/ml; format: functional; settings: dose 4 µg/ml; summary of the method: as §2
Fusobacterium nucleatum = test: Antibacterial activity against Fusobacterium nucleatum ATCC 10953; format: functional
Clostridioides difficile [17] = test: Resistance development in Clostridioides difficile MMX 4381 assessed as spontaneous resistance frequency using at 1.23 x 10^9 CFU inoculum at 0.5 ug/ml; format: functional; settings: dose 0.5 µg/ml
[18] = Drug distribution in Sprague-Dawley rat vaginal tissue measured at 6 hrs; format: ADME, tissue-based, Vagina; settings: female, read-out: Ct; summary of the method: as §1
[19] = Drug distribution in Sprague-Dawley rat vaginal tissue measured at 24 hrs; format: ADME, tissue-based, Vagina; settings: in vivo, BLD = below limit of detection; summary of the method: as §1
[20] = Drug distribution in Sprague-Dawley rat vaginal secretion measured at 6 hrs; format: ADME, tissue-based, Vaginal fluid; settings: female, read-out: Ct; summary of the method: as §1
Helicobacter pylori [21] = test: Antibacterial activity against Helicobacter pylori infected in C57/BL6 mouse assessed as bacterial load in stomach at 15 mg/kg administered twice daily via oral gavage starting from 7 days post inoculation and administered for 7 days (reference value: 5.25 log10CFU); format: functional; settings: time 7 day
[22] = AUC in Beagle dog at 25 mg/kg, po; format: ADME, organism-based, Canis lupus familiaris; design: dose 25 mg/kg, route po; settings: in vivo; summary of the method: as §3
Syrian golden hamster = test: Antibacterial activity against Clostridioides difficile UNT-103-1 infected in Syrian hamster assessed as survival at 15 to 45 mg/kg, po administered once a daily for 5 days after 18 hrs post 10 mg/kg clindamycin treatment and measured upto 21 days; format: functional, Mesocricetus auratus; settings: dose 15-45 mg/kg, time <= 21 day
Summary of the method: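 Male Golden Syrian hamsters (80-90 g), housed singly, were gavaged with C. difficile UNT103-1 grown in sporulation medium broth and diluted to OD600 1 in prereduced broth. […] From 18 h later, drug or vehicle was given by oral gavage once daily for 5 days. Survival was recorded through day 21.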

[23] = Drug distribution in Sprague-Dawley rat stomach content measured at 6 hrs; format: ADME, tissue-based; settings: read-out: Ct; summary of the method: as §1
[24] = Drug distribution in Sprague-Dawley rat stomach tissue measured at 12 hrs; format: ADME, tissue-based; settings: read-out: Ct; summary of the method: as §1
Clostridioides difficile [25] = test: Antibacterial activity against fluoroquinolone-resistant Clostridioides difficile CB1939 measured after 3 days; format: functional; settings: CB1939, 72 h, time 3 day
Prevotella disiens = test: Antibacterial activity against Prevotella disiens MMX 3446; format: functional
[26] = Volume of distribution at steady state in Beagle dog at 5 mg/kg, iv; format: ADME, organism-based, Canis lupus familiaris; settings: in vivo, read-out: Vdss
[27] = Tmax in Beagle dog at 25 mg/kg, po; format: ADME, organism-based, Canis lupus familiaris; settings: in vivo
[28] = Drug distribution in Sprague-Dawley rat ascites fluid measured at 24 hrs; format: ADME, tissue-based, Ascitic fluid; settings: in vivo, BLD = below limit of detection; summary of the method: as §1
[29] = Drug distribution in Sprague-Dawley rat large intestine content measured at 6 hrs; format: ADME, tissue-based; settings: read-out: Ct; summary of the method: as §1
[30] = Drug distribution in Sprague-Dawley rat stomach content measured at 2 hrs; format: ADME, tissue-based; settings: read-out: Ct; summary of the method: as §1
[31] = Drug distribution in Sprague-Dawley rat brain measured at 24 hrs; format: ADME, tissue-based; settings: in vivo, BLD = below limit of detection; summary of the method: as §1
[32] = AUC in C57BL/6 mouse at 20 mg/kg, po; format: ADME, organism-based; design: dose 20 mg/kg, route po; settings: in vivo; summary of the method: as §3
Helicobacter pylori [33] = test: Resistance development in Helicobacter pylori MMX 3719 assessed as spontaneous resistance frequency using at 1.90 x 10^8 CFU inoculum at 1 ug/ml; format: functional; settings: dose 1 µg/ml; summary of the method: as §2
Staphylococcus aureus = test: Antibacterial activity against Staphylococcus aureus ATCC 29213; format: functional
Clostridioides difficile [34] = test: Antibacterial activity against rifampicin-resistant Clostridium difficile MMX 3587; format: functional
[35] = Drug distribution in Sprague-Dawley rat gums measured at 0.5 hrs; format: ADME, tissue-based, Gingiva; settings: read-out: Ct; summary of the method: as §1
Helicobacter pylori [36] = test: Resistance development in Helicobacter pylori MMX 3719 assessed as mutation prevention concentration using at 1.90 x 10^8 CFU inoculum; format: functional; settings: dose 0.5 µg/ml; summary of the method: as §2
[37] = Drug distribution in Sprague-Dawley rat ascites fluid measured at 2 hrs; format: ADME, tissue-based, Ascitic fluid; settings: read-out: Ct; summary of the method: as §1
Peptostreptococcus sp. = test: Antibacterial activity against Peptostreptococcus magnus ATCC 14956; format: functional
[38] = Drug distribution in Sprague-Dawley rat plasma measured at 2 hrs; format: ADME, cell-free; summary of the method: as §1
Helicobacter pylori [39] = test: Antibacterial activity against rifampicin-resistant Helicobacter pylori CB1903 harboring rpoBD530V mutant measured after 5 days by agar dilution method; format: functional; settings: CB1903, 120 h, time 5 day
Summary of the method: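 Agar dilution per CLSI. Wild-type ATCC 700392 (CB1531) and its derivatives carry defined resistance determinants. Drugs, alone or in 1:1 molar mixtures, were diluted 2-fold from 100× stocks into Mueller–Hinton agar with aged (≥2 weeks) sheep blood (5% v/v). MIC read after 5 days at 35 °C under microaerobic conditions from a campylobacter gas-generating system.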

[40] = Drug distribution in Sprague-Dawley rat large intestine content measured at 24 hrs; format: ADME, tissue-based; settings: read-out: Ct; summary of the method: as §1

SMILES: CO[C@H]1/C=C/O[C@@]2(C)Oc3c(C)c(O)c4c(c3C2=O)C2=NC3(CCN(CCn5c([N+](=O)[O-])cnc5C)CC3)NC2=C(NC(=O)/C(C)=C\C=C\[C@H](C)[C@H](O)[C@@H](C)[C@@H](O)[C@@H](C)[C@H](OC(C)=O)[C@@H]1C)C4=O [RIFASUTENIZOL]
- half-life [1]: 0.8 h
- concentration at 0.5 h [2]: 1480 ng/g
- Activity (Helicobacter pylori [3]): <5 10^-9No_unit
- MIC (Bacteroides ovatus): 0.12 µg/mL (≈ 0.127 µM)
- MIC (Phocaeicola vulgatus): 0.03 µg/mL (≈ 0.0318 µM)
- Tmax [4]: 1.8 h
- clearance [5]: 23 mL/min/kg
- concentration at 0.5 h [6]: 3.26e+06 ng/g
- concentration at 12 h [7]: 84.5 ng/g
- concentration at 6 h [8]: 3480 ng/g
- concentration at 24 h [9]: 14.4 ng/g
- concentration at 12 h [10]: 31.6 ng/g
- concentration at 2 h [11]: 1170 ng/g
- concentration at 12 h [12]: 4.33 ng/mL
- concentration at 2 h [13]: 6040 ng/g
- bioavailability [14]: 48%
- concentration at 0.5 h [15]: 113000 ng/g
- Activity (Helicobacter pylori [16]): <5 10^-9No_unit
- MIC (Fusobacterium nucleatum): 0.12 µg/mL (≈ 0.127 µM)
- Activity (Clostridioides difficile [17]): 8 10^-9No_unit
- concentration at 6 h [18]: 2590 ng/g
- Ct [19]: Bld
- concentration at 6 h [20]: 6240 ng/g
- Activity (Helicobacter pylori [21]): 1.94 log10CFU
- AUC [22]: 14800 ng·h/mL
- Activity (Syrian golden hamster): 100%
- concentration at 6 h [23]: 28800 ng/g
- concentration at 12 h [24]: 114 ng/g
- MIC (Clostridioides difficile [25]): ≤ 0.002 µg/mL
- MIC (Prevotella disiens): 0.015 µg/mL (≈ 0.0159 µM)
- Vd [26]: 2.8 L/kg
- Tmax [27]: 1.2 h
- Ct [28]: Bld
- concentration at 6 h [29]: 84300 ng/g
- concentration at 2 h [30]: 1.75e+06 ng/g
- Ct [31]: Bld
- AUC [32]: 3040 ng·h/mL
- Activity (Helicobacter pylori [33]): <5 10^-9No_unit
- MIC (Staphylococcus aureus): 0.015 µg/mL (≈ 0.0159 µM)
- MIC (Clostridioides difficile [34]): 0.25 µg/mL (≈ 0.265 µM)
- concentration at 0.5 h [35]: 3470 ng/g
- Activity (Helicobacter pylori [36]): <=0.5 ug ml-1
- concentration at 2 h [37]: 5270 ng/g
- MIC (Peptostreptococcus sp.): 0.0005 µg/mL (≈ 0.00053 µM)
- concentration at 2 h [38]: 2640 ng/mL
- MIC (Helicobacter pylori [39]): 0.125 µg/mL (≈ 0.132 µM)
- concentration at 24 h [40]: 53.9 ng/g
